Rows were chosen to be rich in hits. Some 4.5% of all compounds tested hit in one or more screens of this group.
OX1R antag-1: OX1R (HCRTR1) antagonists, primary screen, fluorescence, CHO/OX1R cells, Fluo-8 calcium, orexin A; Orexin/Hypocretin receptor type 1 (Homo sapiens), O43613; actives 0.43% (n = 330,000); inhibition, % at 5 µM; Fluo-8 calcium fluorescence;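 active means inhibition above its plate's threshold, mean inhibition of all tested compounds on the plate plus 3 SD, cut at about 37% in these data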;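 further: 0% = orexin A challenge wells and 100% = SB-334867-A antagonist wells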
Target sequence (O43613 whole entry, looked up): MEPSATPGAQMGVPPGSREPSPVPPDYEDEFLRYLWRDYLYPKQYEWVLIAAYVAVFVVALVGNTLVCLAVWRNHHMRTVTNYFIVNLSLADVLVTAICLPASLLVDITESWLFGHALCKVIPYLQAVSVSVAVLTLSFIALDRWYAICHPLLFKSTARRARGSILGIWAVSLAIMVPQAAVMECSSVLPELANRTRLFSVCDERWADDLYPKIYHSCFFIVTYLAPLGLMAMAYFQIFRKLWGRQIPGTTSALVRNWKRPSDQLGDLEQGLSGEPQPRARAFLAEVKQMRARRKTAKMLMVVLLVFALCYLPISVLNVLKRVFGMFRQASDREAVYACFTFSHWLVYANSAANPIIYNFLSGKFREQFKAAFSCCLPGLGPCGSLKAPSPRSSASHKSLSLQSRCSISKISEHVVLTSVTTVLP
TAAR1 agonist: human TAAR1 agonists, primary screen, Fluo-8 calcium fluorescence, CHO RD-HGA16 cells. actives 0.99% (n = 360,000). vehicle wells 0%, saturating PEA agonist 100%. Trace amine-associated receptor 1 (Homo sapiens), Q96RJ0. activation, % at 3 µM;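 active means activation above the mean activation of all test compounds in the run plus 3 SD, cut at about 38% in these data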
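Signal – calcium-sensitive Fluo-8 signal, excitation 470-495, emission 515-575 nm · System – RD-HGA16 (CHO) cells co-expressing Gα16 and hTAAR1 · Incubation – 17-24 h seeding, 75 min 37 °C dye, 30 min RT · Compound dosing – 3 µM single concentration · Repeats – no replicates (n 1)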
TAAR1 antagonist: human TAAR1 antagonists, primary screen, Fluo-8 calcium fluorescence, CHO RD-HGA16 cells; Trace amine-associated receptor 1 (Homo sapiens), Q96RJ0; antagonist; inhibition, % at 3 µM; actives 1.5% (n = 360,000);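 active means inhibition above a per-plate cutoff, the mean inhibition of test compounds on that plate plus 3 SD, cut at about 49% in these data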;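 further: 0% = DMSO plus EC80 beta-PEA response and 100% = DMSO alone without agonist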
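Test system: hTAAR1-expressing CHO RD-HGA16 cells, Gα16-coupled; Probe or stimulus: EC80 β-phenethylamine stimulus; Compound dosing: single nominal final test compound concentration of 3 µM; Timing: 140 s kinetic read after compound, 140 s after agonist; Signal: Fluo-8 calcium-sensitive fluorescence; Measure: % inhibition of agonist calcium response; Controls: DMSO and EC80 PEA controls.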
GPR7 antagonist: GPR7 receptor antagonists, primary screen, cell-based, fluorescence, single concentration. GPR7-expressing cells, fluorescence antagonist assay. actives 1.1% (n = 290,000). Neuropeptides B/W receptor type 1 (Homo sapiens), P48145. inhibition, % at 4.4 µM; in the data active means inhibition above about 16%, passing the limit was not always enough;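 further: cells stimulated with the agonist NPW; 0% = agonist with vehicle and 100% = vehicle without agonist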
Target sequence (P48145 whole entry, looked up): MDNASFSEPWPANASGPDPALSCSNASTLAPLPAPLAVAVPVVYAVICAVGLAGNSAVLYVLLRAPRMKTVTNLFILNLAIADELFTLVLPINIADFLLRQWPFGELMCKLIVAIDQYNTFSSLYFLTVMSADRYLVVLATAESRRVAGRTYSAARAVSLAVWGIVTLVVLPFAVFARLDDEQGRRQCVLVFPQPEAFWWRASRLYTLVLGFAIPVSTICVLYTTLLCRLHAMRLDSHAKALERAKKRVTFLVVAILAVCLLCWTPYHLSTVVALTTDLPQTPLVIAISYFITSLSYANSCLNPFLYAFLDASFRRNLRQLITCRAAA
CHO parental Ca: ATP-evoked calcium signal inhibitors, parental CHO, primary screen, counter-screen for OX1R antagonist project, cell-based, fluorescence, Fluo-8 calcium dye | inhibition, % at 5.6 µM | actives 0.63% (n = 330,000) | parental CHO-K1, ATP-induced calcium, Fluo-8 fluorescence;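 active means inhibition above that plate's mean sample inhibition plus 3 SD, cut at about 26% in these data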;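 further: 0% = ATP-challenged DMSO wells and 100% = DMSO wells without ATP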
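material = parental CHO cells | also added = ATP as calcium-mobilizing challenge | dosing = single point at 5.6 µM | detection = intracellular calcium via Fluo-8 no-wash fluorescent dye | read-out = % inhibition | benchmarks = low control ATP plus DMSO, high control DMSO only | repeats = one well per compound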
OX1R antag-2: antagonists of human orexin 1 receptor (OX1R) | Orexin/Hypocretin receptor type 1 (Homo sapiens), O43613 | OX1R-expressing cells, FRET antagonist read-out | inhibition, % at 6.6 µM | actives 1.8% (n = 330,000) | AID 485270, 2010; in the data active means inhibition mostly above about 38%, no sharp cut-off; inactive means mostly below about 40%;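 further: 0% = agonist challenge alone and 100% = reference antagonist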
TAAR1 ag conf: human TAAR1 agonists, retest of hits, confirmation, Fluo-8 calcium fluorescence, CHO RD-HGA16 cells | actives 82% (n = 2,400) | shares compounds with TAAR1 agonist | scaled: DMSO 0%, maximal phenethylamine 100% | activation, % at 3 µM;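 active means activation above a cutoff set at the run's mean compound activation plus 3 SD, cut at about 39% in these data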
Ga16 nonsel ag: nonselective calcium mobilization agonists, CHO-Ga16 cells, counter-screen for hTAAR1 agonist project, cell-based, fluorescence, CHO-Ga16 parental line. shares compounds with TAAR1 agonist. Fluo-8 calcium fluorescence; normalized to maximal ATP response, DMSO zero. activation, % at 3 µM. actives 50% (n = 2,400);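 active means activation above the run cutoff, the mean activation over all tested wells plus 3 SD, cut at about 12% in these data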;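 further: 0% = DMSO wells and 100% = maximal ATP response on the peak over basal ratio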
TAAR1 desens: TAAR1 desensitization by agonist hits, confirmation, counter-screen for TAAR1 agonist project, cell-based, fluorescence, tachyphylaxis; CHO RD-HGA16 hTAAR1, Fluo-8 calcium, beta-PEA response inhibition; inhibition, % at 3 µM; actives 46% (n = 2,400); shares compounds with TAAR1 agonist;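 active means inhibition above the run cutoff, the mean inhibition of all test compounds plus 3 SD, cut at about 49% in these data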;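 further: beta-PEA stimulus applied at its EC80; loss of beta-PEA calcium signal after compound pretreatment read as receptor desensitization; 0% = DMSO with beta-PEA at EC80 and 100% = DMSO alone without agonist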
Ga16 antag count: inhibition of ATP-evoked calcium response in CHO-Ga16 cells, counter-screen for TAAR1 agonist project, cell-based, fluorescence; inhibition, % at 3 µM; AID 651952, 2012; CHO-Ga16 ATP-induced calcium, Fluo-8 fluorescence; shares compounds with TAAR1 agonist; actives 39% (n = 2,400);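 active means inhibition above the plate's mean compound inhibition plus 3 SD, computed per plate, cut at about 22% in these data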;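 further: 0% = EC80 ATP with DMSO and 100% = DMSO wells without ATP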
The depositor's hits bear a star; nt = no result given.

SMILES	OX1R antag-1	TAAR1 agonist	TAAR1 antagonist	GPR7 antagonist	CHO parental Ca	OX1R antag-2	TAAR1 ag conf	Ga16 nonsel ag	TAAR1 desens	Ga16 antag count
O=C(Cc1ccc(-c2ccccc2)cc1)NC1CCCC1	-8.8	59.0*	-3.8	-1.6	-4.4	32.5	14.0	7.1	1.9	12.8
CCC(=O)C1CCCN(C(=O)CCc2nnc(-c3ccc4c(c3)OCO4)o2)C1 (stereo not drawn)	-10.3	0.8	-8.3	-17.6	-7.7	11.6	nt	nt	nt	nt
COc1ccc2ccccc2c1-c1sc(Nc2ccccc2)n[n+]1-c1ccc(F)cc1	-9.7	64.0*	-11.7	5.6	-10.8	15.1	51.8*	25.4*	46.1	37.0*
N#Cc1cccc(NC(=O)Nc2cccs2)c1	20.9	57.8*	17.5	-5.0	25.5	31.7	74.3*	15.9*	39.8	26.7*
Cc1ccccc1CS(=O)(=O)Cc1ccc(C(=O)NCCc2ccccc2)o1	-15.4	71.8*	41.0	-10.5	-16.6	1.8	47.7*	7.7	33.9	22.5*
CC1CC1C(=O)OCC(=O)N(C)c1c(N)n(Cc2ccccc2)c(=O)[nH]c1=O (stereo not drawn)	-8.7	50.7*	-19.9	nt	11.9	14.1	4.0	13.9*	2.7	9.0
COCCNC(=O)COc1coc(CN2CCN(Cc3ccccc3)CC2)cc1=O	-15.0	2.6	-11.4	-4.8	6.4	0.6	nt	nt	nt	nt
Cc1cccc(CS(=O)(=O)Cc2ccc(C(=O)NCCc3ccccc3)o2)c1	-29.9	47.6*	24.5	-0.6	-12.9	6.5	30.6	4.5	8.3	15.7
COc1ccc(NC(=O)N2CCCC(c3ccccc3)C2)cc1 (stereo not drawn)	nt	55.3*	26.6	0.8	nt	nt	61.0*	0.1	32.8	12.7
O=C(NCCc1cccc(F)c1)[C@@H]1CSC2c3ccccc3C(=O)N21 (stereo partly drawn)	-12.3	53.6*	13.7	9.0	-35.4	19.6	76.5*	2.7	43.1	15.4
CC(=O)O[C@H]1[C@H](O)[C@H](Oc2c(O)c(C)c3c4c2[C@@H](C)CC[C@@H]4[C@@H](C)C[C@H]3C=C(C)C)O[C@@H](C)[C@H]1O	6.8	nt	nt	nt	1.6	-9.7	nt	nt	nt	nt
COc1cc(OC)c2c(-c3ccccc3)cc(=O)oc2c1C(CCN1CCCCC1)c1ccc2c(c1)OCO2 (stereo not drawn)	-30.0	43.3*	13.5	nt	-10.8	2.4	44.6*	11.8*	19.9	15.8
CCCc1cc(=O)n2nc(N3CCC(C(=O)NCc4ccc(C)o4)CC3)sc2n1	-27.1	0.4	-5.9	-12.1	-6.4	12.2	nt	nt	nt	nt
CCN=C1SC(C(=O)Nc2cc(Cl)cc(Cl)c2)CC(=O)N1CC (stereo not drawn)	-17.1	4.9	19.9	-2.0	-8.7	5.0	nt	nt	nt	nt
COc1cccc2sc3ccc(C#CC4(N)CCCCC4)cc3c(=O)c12	-6.8	18.1	17.1	-9.0	-14.4	5.6	nt	nt	nt	nt
CC(C)(C)c1ccc(C(=O)NC2CCN(Cc3ccccc3)CC2)cc1	-13.7	8.7	-17.5	1.0	-10.6	2.6	nt	nt	nt	nt
COc1ccc(S(=O)(=O)Nc2ccccc2)cc1	-17.0	3.3	7.4	nt	-33.1	14.0	nt	nt	nt	nt
CC(C)(C)S(=O)(=O)N1C[C@H]2CC(=O)C=C2[C@@H]1CCO	nt	2.4	-10.2	nt	nt	nt	nt	nt	nt	nt
CNC(=O)N1c2ccccc2CCc2ccccc21	1.1	2.5	-10.6	-4.5	0.1	5.2	nt	nt	nt	nt
O=C(/C=C/C(=O)N1CCc2ccccc2C1)N1CCc2ccccc2C1	-30.2	81.8*	46.7	2.5	-12.0	4.7	86.8*	2.5	58.3*	8.5
Cc1c(Br)c([N+](=O)[O-])nn1CC(=O)N1CCc2ccccc2C1	-24.4	62.9*	-22.0	-2.6	-6.1	29.0	59.9*	2.0	15.3	7.0
O=C(NCc1nc2ccccc2[nH]1)C1=C[C@H](c2ccccc2)C[C@H](OCc2ccc(CO)cc2)O1	-27.9	4.6	25.6	-10.4	-22.5	13.2	nt	nt	nt	nt
Cc1cc(C)c2c(=O)n(CC(=O)NC3CCCC3)sc2n1	8.1	57.1*	47.7	-9.2	4.2	1.2	62.4*	34.4*	59.3*	39.1*
O=c1cnnc(Nc2ccc(F)cc2)[nH]1	-13.1	46.5*	24.8	-17.7	17.7	17.1	57.1*	1.9	3.4	3.6
O=C(NCCc1ccccc1)c1coc(=O)c(Br)c1	nt	87.3*	80.2*	-7.5	nt	nt	94.4*	0.6	79.7*	7.6
SMILES	OX1R antag-1	TAAR1 agonist	TAAR1 antagonist	GPR7 antagonist	CHO parental Ca	OX1R antag-2	TAAR1 ag conf	Ga16 nonsel ag	TAAR1 desens	Ga16 antag count
C[C@H]1COc2cccc(N3CCSCC3)c2S(=O)(=O)N1	nt	4.2	-7.1	nt	nt	nt	nt	nt	nt	nt
COc1ccccc1CCNC(=O)Cn1ccc2cc(S(=O)(=O)N3CCC(C)CC3)ccc21	11.0	19.6	9.1	6.5	4.9	22.3	nt	nt	nt	nt
CCCCOc1ccc(C(=O)NC2CCCCN(C)C2=O)cc1 (stereo not drawn)	nt	1.2	1.9	nt	nt	nt	nt	nt	nt	nt
COc1ccc(Br)cc1CSC(=N)N	-14.1	46.0*	15.9	9.0	-9.3	16.2	70.7*	4.4	42.2	9.4
NC(=O)c1ncn([C@@H]2O[C@H](C(=O)N[C@H](Cc3c[nH]c4ccccc34)C(=O)N3CCN(CC(=O)N4CCCC4)CC3)[C@@H](O)[C@H]2O)n1	nt	-0.1	0.4	nt	nt	nt	nt	nt	nt	nt
CN(C(=O)c1cccc(NC(=O)Cc2ccc(NC(=O)C3CCN(C(=O)CCc4ccccc4)CC3)cc2)c1)C1CCC1	nt	-0.5	-22.3	nt	nt	nt	nt	nt	nt	nt
Nc1[nH]c(C(=O)c2ccccc2)c(-c2ccccc2Br)c1C(=O)c1cccs1	nt	-0.6	16.7	nt	nt	nt	nt	nt	nt	nt
O=C(COC(=O)c1ccc(Cl)c([N+](=O)[O-])c1)NC1CCCC1	-10.2	0.7	3.6	-5.0	-7.9	16.9	nt	nt	nt	nt
CCOC(=O)C(NCCc1ccccc1F)(NC(C)=O)C(F)(F)F (stereo not drawn)	-3.4	71.5*	50.7*	-11.8	-14.2	23.3	101.0*	0.9	88.0*	0.2
COc1cc2ccccc2cc1C(=O)OCC(=O)c1c(N)n(C)c(=O)n(C)c1=O	25.8	12.7	-3.9	nt	-13.9	28.1	nt	nt	nt	nt
O=C(NCCc1ccc([N+](=O)[O-])cc1)c1ccccc1	-0.3	2.2	-23.4	-3.2	-2.3	4.2	nt	nt	nt	nt
O=C(Nc1ccc(Cl)cn1)c1ccccc1[N+](=O)[O-]	-8.2	0.9	5.8	-17.8	-11.2	28.4	nt	nt	nt	nt
O=C(NC(=S)NNC(=O)c1ccc(Cl)cc1Cl)c1cccnc1	-5.7	2.0	-8.9	-9.4	-2.4	10.3	nt	nt	nt	nt

High-throughput results (PubChem)
